Measured values reported in paper PMC11348278 (Proceedings of the National Academy of Sciences of the …, 2024).

Tests used:
L444P/L444P GCase = test: GCase lysed cell assay; assay type: cell-based, human; settings: L444P/L444P fibroblasts, 72 h; for improvement of GCase activity, compound alone: individual treatment (Fig. 5B)
[1] = system: L444P/L444P Gaucher patient fibroblasts; test: CellTiter-Glo ATP-based viability assay, patient fibroblasts; assay type: cell-based, human; settings: 72 h
Outline: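 Viability by ATP content: fibroblasts seeded at 10,000 cells/well, attached overnight, then treated for 72 h in DMSO (final 0.1%). CellTiter-Glo added per the manufacturer's instructions; luminescence-based ATP read-out.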

[2] = system: ISR and KEGG lysosome pathway genes; assay type: cell-based, human; settings: L444P fibroblasts, 24 h; A16 500 nM, A18 1 µM, Apilimod 50 nM
U251 cells = test: PIKfyve-related vacuolization, brightfield microscopy of U251 cells; assay type: cell-based, human; settings: high concentrations
Outline: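 U251 cells plated at 25,000 cells/well, attached overnight, then treated for 24 h in DMSO (final 0.1%). Vacuolization observed by brightfield microscopy.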

[3] = molecular target: isolated recombinant PIKfyve (Homo sapiens, UniProt Q9Y2I7); test: DiscoveRX KINOMEScan for PIKfyve; assay type: binding
[4] = system: L444P/L444P Gaucher patient fibroblasts; test: Nuclear stain cell toxicity/viability; assay type: cell-based, human; settings: 72 h, 2.5 µM A16 / 10 µM A18
Outline: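 Toxicity by nuclear stains: fibroblasts at 10,000 cells/well, attached overnight, then treated for 72 h in DMSO (final 0.1%). Stained with Hoechst and SYTOX Orange per the manufacturer's instructions.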

[5] = placebo-controlled trials; cited from earlier work
[6] = system: integrated stress response (eIF2B); settings: read-out: IC50 (reversal of ISR effects); cited from earlier work

Sequence of isolated recombinant PIKfyve (Q9Y2I7 whole entry): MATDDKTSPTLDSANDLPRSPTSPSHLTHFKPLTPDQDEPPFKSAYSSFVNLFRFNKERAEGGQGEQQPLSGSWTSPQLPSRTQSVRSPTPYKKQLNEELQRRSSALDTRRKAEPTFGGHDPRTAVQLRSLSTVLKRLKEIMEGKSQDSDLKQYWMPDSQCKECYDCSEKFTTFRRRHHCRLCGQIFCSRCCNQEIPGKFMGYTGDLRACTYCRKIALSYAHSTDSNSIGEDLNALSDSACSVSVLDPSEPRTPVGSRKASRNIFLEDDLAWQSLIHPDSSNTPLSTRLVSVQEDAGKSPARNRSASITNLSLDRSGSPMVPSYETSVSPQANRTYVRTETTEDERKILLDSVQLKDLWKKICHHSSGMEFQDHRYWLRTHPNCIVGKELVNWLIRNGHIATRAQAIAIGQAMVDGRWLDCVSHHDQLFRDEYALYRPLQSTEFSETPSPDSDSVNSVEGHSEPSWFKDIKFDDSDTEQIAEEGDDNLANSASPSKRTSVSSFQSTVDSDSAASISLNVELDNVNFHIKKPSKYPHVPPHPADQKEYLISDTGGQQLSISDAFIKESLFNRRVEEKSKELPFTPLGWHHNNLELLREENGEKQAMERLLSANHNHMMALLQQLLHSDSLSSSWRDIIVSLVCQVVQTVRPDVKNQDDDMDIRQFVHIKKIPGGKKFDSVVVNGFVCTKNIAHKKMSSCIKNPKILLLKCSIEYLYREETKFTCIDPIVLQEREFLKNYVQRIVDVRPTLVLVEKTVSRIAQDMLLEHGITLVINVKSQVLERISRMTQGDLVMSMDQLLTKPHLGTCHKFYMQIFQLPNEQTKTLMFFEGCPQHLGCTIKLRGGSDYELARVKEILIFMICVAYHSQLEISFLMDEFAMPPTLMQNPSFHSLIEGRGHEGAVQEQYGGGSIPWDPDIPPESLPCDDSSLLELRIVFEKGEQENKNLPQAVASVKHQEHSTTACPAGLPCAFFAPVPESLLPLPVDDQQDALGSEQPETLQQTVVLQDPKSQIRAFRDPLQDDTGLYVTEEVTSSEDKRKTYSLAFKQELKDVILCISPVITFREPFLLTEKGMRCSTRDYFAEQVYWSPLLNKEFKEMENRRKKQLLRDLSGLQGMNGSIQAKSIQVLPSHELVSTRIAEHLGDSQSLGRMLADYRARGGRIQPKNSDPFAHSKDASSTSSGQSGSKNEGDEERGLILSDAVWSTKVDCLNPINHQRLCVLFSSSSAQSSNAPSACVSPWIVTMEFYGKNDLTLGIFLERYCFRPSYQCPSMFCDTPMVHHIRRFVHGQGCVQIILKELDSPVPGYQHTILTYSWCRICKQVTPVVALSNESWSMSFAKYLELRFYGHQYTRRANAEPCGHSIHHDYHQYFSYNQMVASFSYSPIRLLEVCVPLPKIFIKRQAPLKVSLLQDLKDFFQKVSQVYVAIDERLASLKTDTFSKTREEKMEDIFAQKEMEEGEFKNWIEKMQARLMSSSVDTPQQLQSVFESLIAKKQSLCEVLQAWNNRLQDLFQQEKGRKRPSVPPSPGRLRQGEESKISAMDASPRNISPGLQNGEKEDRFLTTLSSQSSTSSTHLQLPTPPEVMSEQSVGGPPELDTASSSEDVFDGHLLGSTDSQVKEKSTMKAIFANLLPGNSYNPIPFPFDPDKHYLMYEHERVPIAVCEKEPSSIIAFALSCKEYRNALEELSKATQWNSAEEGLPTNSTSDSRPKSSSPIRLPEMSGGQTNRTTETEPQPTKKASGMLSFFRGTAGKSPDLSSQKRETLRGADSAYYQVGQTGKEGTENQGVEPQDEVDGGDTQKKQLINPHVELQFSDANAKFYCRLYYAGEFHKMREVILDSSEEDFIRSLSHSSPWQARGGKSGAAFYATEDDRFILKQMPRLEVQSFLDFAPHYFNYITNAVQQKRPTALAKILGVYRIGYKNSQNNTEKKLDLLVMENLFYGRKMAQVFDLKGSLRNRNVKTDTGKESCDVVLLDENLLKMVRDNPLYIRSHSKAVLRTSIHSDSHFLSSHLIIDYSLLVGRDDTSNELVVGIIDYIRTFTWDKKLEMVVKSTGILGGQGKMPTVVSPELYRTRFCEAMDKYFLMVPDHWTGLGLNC

Row | Kd [3] | Structure (SMILES) | increase of GCase activity, cotreatment with ISRIB (observed) (L444P/L444P GCase; A16 + ISRIB (Fig. 5B)) | improvement of GCase activity, compound alone (L444P/L444P GCase) | cell viability (CellTiter-Glo ATP-based) [1] | ISR activation by RNAseq-based transcriptional changes [2] | vacuolization phenotype (U251 cells) | cell toxicity (Hoechst and Sytox Orange staining) [4] | efficacy in autoimmune disorders (Crohn's Disease, Rheumatoid Arthritis) [5] | safety and pharmacokinetic profiles [5] | IC50 [6]
1 | < 0.17 nM | c1ccc2c(-c3nn4c(-c5ccncc5)nnc4s3)c[nH]c2c1 [A16] | ~ 100% | ~ 70% | above vehicle treatment | do not see RNAseq-based transcriptional changes | vacuolization phenotype | minimal cell toxicity | – | – | –
2 | – | Ic1ccc(Nc2nc(NCCN3CCOCC3)nc(N3CCOCC3)n2)cc1 [A18] | – | – | above vehicle treatment | do not see RNAseq-based transcriptional changes | vacuolization phenotype | minimal cell toxicity | – | – | –
3 | – | Cc1cccc(/C=N/Nc2cc(N3CCOCC3)nc(OCCc3ccccn3)n2)c1 [Apilimod] | – | – | – | do not see RNAseq-based transcriptional changes | – | – | failed to show any efficacy | favorable safety and pharmacokinetic profiles | –
4 | – | O=C(COc1ccc(Cl)cc1)NC1CCC(NC(=O)COc2ccc(Cl)cc2)CC1 (stereo not shown) [ISRIB, reference compound] | – | ~ 10% | – | – | – | – | – | – | 5 nM
